Compound activity (PubChem BioAssay)
Hits are enriched below; roughly 1.5% of the tested compounds scored in any of these assays.
PKA-R1A activ – activates the PKA-R1A holoenzyme complex; PKA-R1A dissociation, Cy5-IP20 fluorescence polarization; scaled: DMSO 0%, 113 µM cGMP 100%; activation, % at 11.4 µM; AID 504707; 0.083% of 340,000 active;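 active = percent activation above the mean of all tested compounds plus 3 SD, cut at about 19% in these data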;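 note: higher means more PKAc released from R1A so a rise in polarization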
Rin1-Abl PPI inh – inhibitors of human Rin1-Abl protein interaction. P00519+Q13671. TR-FRET Rin1/Abl binding, biochemical. 0.4% of 360,000 active. inhibition, % at 7.35 µM; in the data active = inhibition above about 5%, passing the limit was not always enough
TbMetRS inhib – Trypanosoma brucei MetRS inhibition; purified T. brucei MetRS, ATP depletion, Kinase-Glo luminescence; inhibition, % at 11.9 µM; 0.4% of 360,000 active; AID 624268;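 active = inhibition above a per-plate cutoff of the control wells' mean inhibition plus 3 SD, cut at about 5.5% in these data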
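Assay system: T. brucei methionyl-tRNA synthetase, purified | Medium: HEPES buffer with MgCl2, KCl, DTT, spermine, BSA, pyrophosphatase | Compound: 11.9 µM single point | Incubation: 15 min enzyme-compound preincubation, 2 h reaction, 10 min detection, 25 °C | Measured by: Kinase-Glo luciferase luminescence reporting remaining unconsumed ATP | Measure: % inhibition normalized to control-well medians | Replication: Singlicate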
H9c2 protect – protects H9c2 cardiomyocytes from peroxide injury; H2O2 injury protection, ATPLite, 2 h; protection from H2O2 cell death, % at 20 µM; 0.63% of 360,000 active; AID 588492;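 active = compounds giving at least 50% protection of heart cells from peroxide-induced death in the single-dose screen, raw or plate-pattern-corrected value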
PKA-R2B act – activates the human PKA-R2B holoenzyme complex | AID 504700 | PKA-R2B holoenzyme dissociation, Cy5-IP20 fluorescence polarization; R2B truncated from residue 108, S112A mutant; 0% DMSO only, 100% 113 µM cGMP | 0.079% of 340,000 active | P22694+P31323 | activation, % at 11.4 µM;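 active = activation above a cutoff set at the mean over all compounds plus 3 SD, cut at about 18% in these data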;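 note: higher means more holoenzyme dissociation and a rise in polarization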
R2B FP artifact – counter-screen for PKA-R2B activators: fluorescence polarization artifacts; shares compounds with PKA-R2B act; FP artifact counterscreen; activation, % at 11.4 µM; 6% of 270 active; AID 504796; in the data active = activation above about 20%;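 note: Cy5 labelled IP20 peptide probe with compound but no PKA protein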
PKA-R2B confirm – PKA-R2B complex activation, confirmation; shares compounds with PKA-R2B act; fluorescence polarization; activation, % at 11.4 µM; 9% of 270 active; in the data active = activation above about 19%
R1A FP artifact – fluorescence polarization artifact in PKA-R1A activator counter-screen | shares compounds with PKA-R1A activ | Cy5-IP20 peptide alone, fluorescence polarization artifact counterscreen | activation, % at 11.4 µM | 7% of 280 active;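 active = mean activation over triplicate runs exceeds the adjusted cutoff derived for the parent primary screen, cut at about 19% in these data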;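 note: no PKA protein present so any polarization rise reflects compound interference; higher means stronger polarization artifact and likely false positive in parent screen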
PKA-R1A confirm – confirmation of PKA-R1A complex activators. 9% of 280 active. Cy5-IP20 fluorescence polarization, PKA-R1A holoenzyme dissociation. shares compounds with PKA-R1A activ. activation, % at 11.4 µM;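 active = mean activation over replicate wells exceeds the adjusted hit threshold taken from the earlier primary screen, cut at about 20% in these data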
Target sequence (P00514 whole entry, looked up): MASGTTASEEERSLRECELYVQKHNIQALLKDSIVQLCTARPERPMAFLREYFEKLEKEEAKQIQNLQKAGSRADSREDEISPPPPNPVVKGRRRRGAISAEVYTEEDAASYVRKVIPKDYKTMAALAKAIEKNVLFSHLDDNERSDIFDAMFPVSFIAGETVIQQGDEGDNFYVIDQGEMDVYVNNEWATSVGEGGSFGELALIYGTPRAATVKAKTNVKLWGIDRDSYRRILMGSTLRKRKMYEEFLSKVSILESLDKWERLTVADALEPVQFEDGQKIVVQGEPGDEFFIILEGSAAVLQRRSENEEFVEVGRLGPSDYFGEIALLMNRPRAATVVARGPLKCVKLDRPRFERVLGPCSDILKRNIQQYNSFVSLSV
Rin1-Abl confirm – Rin1-Abl interaction inhibition confirmation. TR-FRET Rin1-Abl binding, purified proteins. inhibition, % at 7.35 µM. 49% of 1,300 active. shares compounds with Rin1-Abl PPI inh
GFP quencher – counter-screen for Rin1-Abl inhibitors: GFP fluorescence quenchers; shares compounds with Rin1-Abl PPI inh; inhibitors/quenchers counterscreen; inhibition, % at 6.75 µM; 8.5% of 1,300 active; AID 602125;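 note: ABL1-eGFP fusion protein alone without its partner RIN1-SBP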
GFP quench DR – counter-screen for Rin1-Abl inhibitors: GFP quenchers, dose response | IC50, µM | AID 602182 | GFP fluorescence interference/quenching counterscreen | shares compounds with Rin1-Abl PPI inh | 230 tested, under 10 active; call rule not given here;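 note: ABL1-eGFP fusion protein alone without its RIN1 binding partner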
Tb MetRS conf – confirmation of Trypanosoma brucei MetRS inhibitors | shares compounds with TbMetRS inhib | T. brucei MetRS enzyme, luminescence (ATP depletion) | inhibition, % at 11.9 µM | 93% of 1,400 active | AID 624412; in the data active = inhibition above about 7%
Jurkat tox – counter-screen for T. brucei MetRS inhibitors: Jurkat cell cytotoxicity. Jurkat cells viability, ATP luminescence. inhibition, % at 8.3 µM. shares compounds with TbMetRS inhib. 12% of 1,400 active; in the data active = inhibition above about 15%
TbMetRS FP orth – inhibits T. brucei methionyl tRNA synthetase in orthogonal FP test; shares compounds with TbMetRS inhib; purified T. brucei MetRS, fluorescence polarization; inhibition, % at 11.9 µM; 44% of 1,400 active; AID 651607; in the data active = inhibition above about 17%
A number is an active result; n = inactive; x = not tested or not shown. Cut-off read from the data, not from the text of the source, unless noted: active = inhibition above about 6.5%; inactive = the rest.

SMILES	PKA-R1A activ	Rin1-Abl PPI inh	TbMetRS inhib	H9c2 protect	PKA-R2B act	R1A FP artifact	PKA-R1A confirm	others
CN(C)S(=O)(=O)c1ccc(S(=O)(=O)NCc2cccs2)cc1	n	n	n	n	24.8	x	x	R2B FP artifact=n;PKA-R2B confirm=n
O=C1NCCc2c1[nH]c1ccc([N+](=O)[O-])cc21	19.1	n	n	n	n	n	n
C[C@@H]1CN([C@@H](C)CO)C(=O)CCCn2nncc2CO[C@H]1CN(C)S(=O)(=O)c1ccc2ccccc2c1	n	n	n	n	n	x	x
O=C(CSc1nnc(CNC(=O)c2c(F)cccc2F)o1)NCC1CCCO1 (stereo unspecified)	n	n	n	n	n	x	x
O=C(Cc1n[nH]c(=O)c2ccccc12)OCC(=O)N(Cc1ccccc1)Cc1ccccc1	n	n	n	n	n	x	x
O=C(Nc1cccc(C(F)(F)F)c1)c1ccc(-n2cncn2)nc1	n	n	n	n	n	x	x
COc1ccc(NC(=O)CSc2nc(N)cc(=O)[nH]2)cc1S(=O)(=O)N1CCCCC1	n	10.7	n	n	n	x	x	Rin1-Abl confirm=7.7;GFP quencher=n
CN(C)CCCCOc1cccc(Br)c1	23.4	n	n	n	n	n	n
COc1ccc(/C=N/N2C(=O)CN(C(=O)c3ccccc3)C2c2ccc(OC)cc2)cc1 (stereo unspecified)	x	5.8	n	n	x	x	x	Rin1-Abl confirm=n;GFP quencher=n
O=c1[nH]c(=S)[nH]nc1Cc1ccccc1	n	n	n	n	n	x	x
COCCn1c(N)c(N(Cc2ccccc2)C(=O)COc2ccc(F)cc2Cl)c(=O)[nH]c1=O	20.4	n	n	n	n	n	n
Cc1sc(N)nc1-c1ccccc1	21.1	n	n	n	n	n	n
CCCCc1noc(-c2c(-c3ccccc3Cl)noc2C)n1	n	n	n	n	n	x	x
COc1ccc(CC(=O)NCCc2ccc(S(N)(=O)=O)cc2)cc1	n	n	n	n	n	x	x
CCOC(=O)N1CCC(NC(=O)CCC(=O)N2CCOc3ccc(Cl)cc32)CC1	20.7	n	n	n	n	n	n
CC(C)[C@H](NC(N)=O)C(=O)Nc1cccc(S(=O)(=O)N2CCOCC2)c1	20.0	n	n	n	n	n	n
Fc1ccccc1N1CCN(C2CCN(Cc3c[nH]c4ccccc34)CC2)CC1	19.1	n	n	n	n	n	n
CCN(CC)S(=O)(=O)c1ccc(OC)c(NC(=O)c2ccc([N+](=O)[O-])cc2)c1	n	n	n	n	n	x	x
Cc1cccn2c(=O)c(/C=C(\C#N)C(=O)NCc3ccccc3)c(N3CCC(C(N)=O)CC3)nc12	n	n	n	n	n	x	x
CCOc1c(CNCCNC(=O)c2nonc2N)cccc1OC	n	n	n	n	19.0	x	x	R2B FP artifact=n;PKA-R2B confirm=n
O=C(O)C1CCC(N2C(=O)c3cccc([N+](=O)[O-])c3C2=O)CC1 (stereo unspecified)	18.8	n	n	n	n	n	n
COc1ccc(S(=O)(=O)N[C@H](C(=O)O)C(C)C)cc1	n	n	n	n	18.9	x	x	R2B FP artifact=n;PKA-R2B confirm=n
CC(C)CCN1CCN(Cc2cccc(C(F)(F)F)c2)CC1CCO (stereo unspecified)	n	n	n	n	n	x	x
CCOC(=O)C1CCN(C(=O)c2ccc3c(=O)n4nc(Nc5cc(C)ccc5C)sc4nc3c2)CC1	n	n	n	n	n	x	x
CC1CCCN(C(=O)c2cccc(S(=O)(=O)N3CCCC3)c2)C1 (stereo unspecified)	n	n	n	n	n	x	x
SMILES	PKA-R1A activ	Rin1-Abl PPI inh	TbMetRS inhib	H9c2 protect	PKA-R2B act	R1A FP artifact	PKA-R1A confirm	others
CN(C)S(=O)(=O)c1ccc(NC(=O)COc2ncnc3c2cnn3-c2ccccc2)cc1	n	6.8	n	n	n	x	x	Rin1-Abl confirm=n;GFP quencher=n
CN(C)CCOc1cccc(Cl)c1	n	n	n	n	n	x	x
O=S(=O)(Nc1cc2nc3ccccc3nc2n1Cc1ccccc1)c1ccc(Cl)cc1	n	29.6	32.3	n	21.8	x	x	R2B FP artifact=n;PKA-R2B confirm=n;Rin1-Abl confirm=28.3;GFP quencher=n;GFP quench DR=n;Tb MetRS conf=96.3;Jurkat tox=n;TbMetRS FP orth=76.0
CC(=O)Nc1ccc(NS(=O)(=O)c2cn(C)c(=O)n(C)c2=O)cc1	19.8	n	n	n	n	n	n
Cc1ccc(S(=O)(=O)N(C)c2ccc(C(=O)Nc3ccccc3C(=O)N3CCOCC3)cc2)cc1	n	n	n	n	n	x	x
CCN(CC)c1ccc(C(=C2C=CC(=[N+](CC)CC)C=C2)c2ccc(S(=O)(=O)O)cc2S(=O)(=O)[O-])cc1	34.0	n	n	n	39.0	49.2	52.3	R2B FP artifact=49.2;PKA-R2B confirm=48.5
Cc1cc(C(=O)N/N=C/c2ccc(O)c(O)c2O)c(C)n1-c1ccccc1	n	20.1	n	n	n	x	x	Rin1-Abl confirm=10.8;GFP quencher=7.8
O=C1c2ccccc2C(=O)c2c(O)c(O)cc(O)c21	n	n	n	n	n	x	x
COc1cc(OC)cc(-c2c(-c3cccs3)c3cc(Br)ccc3n2C)c1	n	n	n	n	19.6	x	x	R2B FP artifact=n;PKA-R2B confirm=n
Cc1occc1C(=O)NNC(=O)c1ccccc1Br	n	n	n	n	n	x	x
CCOC(=O)C(C(=O)OCC)C(=O)c1cccc2ccc3ccccc3c12	n	n	n	n	n	x	x
Cc1ccc(C(OCCN(C)C)c2cccc(C(F)(F)F)c2)cc1 (stereo unspecified)	n	n	n	n	n	x	x
COc1ccc(S(=O)(=O)Nc2c(C)cccc2C)cc1-n1cnnn1	19.1	n	5.9	n	n	n	n	Tb MetRS conf=n;Jurkat tox=n;TbMetRS FP orth=n
CC1CC(C)CN(C(=O)c2ccc(NS(=O)(=O)c3ccc4[nH]c(=O)[nH]c4c3)cc2)C1 (stereo unspecified)	n	n	n	n	n	x	x
COc1ccc(C(=O)NCCC2=CCCCC2)cc1[N+](=O)[O-]	n	n	n	n	n	x	x
